Consider 11 molecules from ChEMBL document CHEMBL1629689, “Cross-resistance to nitro drugs and implications for treatment of human African trypanosomiasis” (Antimicrob Agents Chemother, 2010).

Structures are written as SMILES. ≈ marks a conversion by molar mass, not a printed value. Calls of active or inactive are those of the source. No cut-off for these calls is given here.

The test system of data set [1] is Trypanosoma brucei. The experiment in a line: Selectivity ratio of EC50 for Trypanosoma brucei NfxR2 to EC50 for Trypanosoma brucei. Format: functional. An outline of the steps:
(§1)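 Resistance factor taken as EC50 for resistant cells divided by EC50 for wild-type S427 bloodstream T. brucei, both from the same in vitro growth-inhibition assay. EC50 values come from at least three independent experiments.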

In data set [2] the test system is Trypanosoma brucei. The experiment in a line: Antimicrobial activity against Trypanosoma brucei. The class given is functional, organism-based. An outline of the steps:
(§2)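 T. brucei bloodstream-form single-marker S427 (wild type) and cloned nifurtimox-resistant lines, cultured at 37°C in HMI9-T with 2.5 µg/ml G418. Growth inhibition measured, data corrected for background cell density and expressed as % of untreated cells. EC50 from a two-parameter fit with slope factor. At least three independent experiments; weighted means ± weighted SD.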

The subject of data set [3] is Trypanosoma brucei. The experiment in a line: Antimicrobial activity against Trypanosoma brucei NfxR1. The class given is functional, organism-based. In short, it runs like this:
as §2

Data set [4] deals with Trypanosoma brucei. The data set is described as follows: Antimicrobial activity against Trypanosoma brucei NfxR2. The class given is functional, organism-based. An outline of the steps:
as §2

The test system of data set [5] is Trypanosoma brucei. The data set is described as follows: Selectivity ratio of EC50 for Trypanosoma brucei NfxR1 to EC50 for Trypanosoma brucei. The class given is functional. In short, it runs like this:
as §1

For data set [6], the system named is Blood. The data set is described as follows: Metabolic stability in blood of NMRI mouse assessed as accumulation of sulfone metabolite at 200 mg/kg, po measured after 8 hrs. The note with it: in vivo.
The test system of data set [7] is Trypanosoma brucei. The experiment in a line: Antimicrobial activity against Trypanosoma brucei NfxR1 infected in mouse assessed as decrease in parasitemia level at 200 mg/kg, QD for 3 days measured on day 60 by neubuaer hemocytometry.
Data set [8] can be described thus: Fraction unbound in plasma of NMRI mouse at 200 mg/kg, po. The class given is ADME, organism-based. Details: dose 200 mg/kg, route oral.
Data set [9] deals with Trypanosoma brucei. The data set is described as follows: Antimicrobial activity against Trypanosoma brucei NfxR1 infected in dosed NMRI administered QD for 3 days measured on day 6 by neubuaer hemocytometry.
The nature of data set [10]: Cmax in NMRI mouse at 200 mg/kg, po after 15 mins. The arrangement: dose 200 mg/kg, route oral. The settings on record: in vivo. Format: ADME, organism-based. In short, it runs like this:
(§3)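 Single oral dose of 200 mg/kg to NMRI mice, vehicle 10% DMSO in peanut oil. Tail-vein blood (10 µl) taken into water at 0.25, 0.5, 1, 2, 4, 6 and 8 h. Samples extracted by acetonitrile protein precipitation with internal standard. Parent and sulfoxide and sulfone metabolites measured by UPLC-MS/MS (positive ESI, MRM). Triplicate measurements.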

Data set [11] relates to Trypanosoma brucei. The experiment in a line: Antimicrobial activity against Trypanosoma brucei wild type.
For data set [12], the system named is Blood. The experiment in a line: Metabolic stability in blood of NMRI mouse assessed as accumulation of sulfoxide metabolite at 200 mg/kg, po measured after 2 hrs. The settings on record: in vivo. Format: ADME, organism-based. The arrangement: dose 200 mg/kg, route oral. An outline of the steps:
as §3

Data set [13] has as its system Trypanosoma brucei. The data set is described as follows: Antimicrobial activity against wild type Trypanosoma brucei infected in dosed NMRI administered QD for 3 days measured on day 6 by neubuaer hemocytometry.
Data set [14] deals with Trypanosoma brucei. The experiment in a line: Antimicrobial activity against wild type Trypanosoma brucei infected NMRI assessed as cure rate at 50 mg/kg, QD for 3 days measured on day 6 by neubuaer hemocytometry.
Data set [15] deals with Trypanosoma brucei. The data set is described as follows: animal or person. The note with it: in Mus musculus, ip, 96 h.
The subject of data set [16] is Trypanosoma brucei. The experiment in a line: Antimicrobial activity against Trypanosoma brucei wild type. This is another data set of the same source.
Data set [17] relates to Trypanosoma brucei. The settings on record: NfxR1, 100 mg/kg.
The test system of data set [18] is Trypanosoma brucei gambiense. The data set is described as follows: Antimicrobial activity against Trypanosoma brucei gambiense.

In general, EC50 refers to the concentration at which the effect is half-maximal. With `O=C(Cn1ccnc1[N+](=O)[O-])NCc1ccccc1` [BENZNIDAZOLE], the “Ratio EC50” value in [1] and in data set [5] was 5 throughout. Moreover, the EC50 was determined as 30 µM in data set [2], 154 µM in [3] and 155 µM in [4].
As for `NCCCC(N)(C(=O)O)C(F)F` (configuration not stated) [EFLORNITHINE], the “Ratio EC50” value in data set [1] and in data set [5] was 1 in each case. Further, the figures for the EC50 in [2], in data set [3] and in [4] were 16.4 µM, 11.9 µM and 11.5 µM, respectively.
For `Cn1c([N+](=O)[O-])cnc1COc1ccc(S(C)(=O)=O)cc1` [FEXINIDAZOLE SULFONE], the “Ratio EC50” value in data set [1] and in data set [5] was 15 each time. For the same molecule, the concentration for a half-maximal effect (EC50) in data set [2] was 0.62 µM; in [3], 9.6 µM; in [4], 9.5 µM. In data set [6], the Stability came out at 55000 ng/mL.
`Cn1c([N+](=O)[O-])cnc1COc1ccc([S+](C)[O-])cc1` (configuration not stated) [FEXINIDAZOLE SULFOXIDE]: the “Ratio EC50” value in [1] is listed as 15; in [5] it was 13. In addition, the EC50 came out at 1.4 µM in data set [2], 18.4 µM in [3] and 21 µM in [4].
One may read the fraction unbound as the share of the substance not bound to proteins or other matrix. Lower therefore signals little free substance. Broadly, the ED50 is the dose at which the effect has come halfway, by size or by number of responders. A high value points to a need for a large dose. In general, Cmax refers to the highest concentration seen after dosing. The MIC is the lowest concentration that inhibits growth of the organism. High values mean weaker potency, low ones greater potency. Consider `CSc1ccc(OCc2ncc([N+](=O)[O-])n2C)cc1` [FEXINIDAZOLE], for which the inhibition result in [7] was “inactive”. For the same molecule, the fraction unbound in data set [8] was 0.147. The median effective dose (ED50) was 171 mg/kg in [9] and 21 mg/kg in data set [13]. This molecule gave a Cmax in data set [10] of 961 ng/mL. In [11], this molecule had an MIC of 17.7 µM (≈ 4.94 µg/mL). In [12], the Stability was 40000 ng/mL. For the same molecule, in data set [14], the Activity was determined as 100%.
In the case of `Cc1ncc([N+](=O)[O-])n1CCO` [METRONIDAZOLE], the EC50 in data set [2], in data set [3] and in data set [4] was above 500 µM throughout.
In [15], `CC1CS(=O)(=O)CCN1/N=C/c1ccc([N+](=O)[O-])o1` (configuration not stated) [NIFURTIMOX] showed an ED50 of 36.7 mg/kg and an ED99 of 128 mg/kg. For the same molecule, the MIC in data set [16] was found to be 15.2 µM (≈ 4.37 µg/mL). Moreover, the inhibition entry in data set [17] is “inactive”. This molecule came in with an EC50 in data set [18] of 0.26 µM.
`NC(=O)N/N=C/c1ccc([N+](=O)[O-])o1` [NITROFURAZONE]: the “Ratio EC50” value in [1] and in data set [5] was 12 each time. The EC50 in data set [2] was 0.31 µM; in [3] it was 3.7 µM; in data set [4], 3.7 µM.
Consider `N=C(N)c1ccc(OCCCCCOc2ccc(C(=N)N)cc2)cc1` [PENTAMIDINE], for which the results for the “Ratio EC50” value in data set [1] and in data set [5] were 2 and 3, respectively. Further, the values for the EC50 in data set [2], in data set [3] and in [4] were 0.00095 µM, 0.0026 µM and 0.0017 µM, respectively.
Turning to `O=[N+]([O-])c1cn2c(n1)OC[C@@H](OCc1ccc(OC(F)(F)F)cc1)C2` [PRETOMANID], the “Ratio EC50” value in data set [1] and in [5] was 1 throughout. Also, the results for the concentration for a half-maximal effect (EC50) in data set [2], in data set [3] and in [4] were 37.8 µM, 30.5 µM and 30.8 µM, respectively.
`NC(=O)c1cc(N2CC2)c([N+](=O)[O-])cc1[N+](=O)[O-]` [TRETAZICAR]: the entries for the “Ratio EC50” value in data set [1] and in data set [5] were 19 and 15, respectively. For the same molecule, the EC50 in data set [2] amounted to 0.54 µM; in data set [3] it was 8 µM; in [4], 10.2 µM.
